Experiments:
[1] = Plasma level by the renin inhibition assay from samples taken at 30 minutes from systemic circulation by administering 10 mg/kg intraduodenally to the rat
[2] = Plasma level by the renin inhibition assay from samples taken at 30 minutes from portal circulation by administering 10 mg/kg intraduodenally to the rat
[3] = Plasma level by the renin inhibition assay from samples taken at 10 minutes from systemic circulation by administering 10 mg/kg intraduodenally to the rat
[4] = Plasma level by the renin inhibition assay from samples taken at 10 minutes from portal circulation by administering 10 mg/kg intraduodenally to the rat
Renin = target: T1, Renin (Homo sapiens, UniProt P00797); assay: Inhibition of human plasma renin at pH 7.4; type: cell-free
T1 sequence (P00797 whole entry): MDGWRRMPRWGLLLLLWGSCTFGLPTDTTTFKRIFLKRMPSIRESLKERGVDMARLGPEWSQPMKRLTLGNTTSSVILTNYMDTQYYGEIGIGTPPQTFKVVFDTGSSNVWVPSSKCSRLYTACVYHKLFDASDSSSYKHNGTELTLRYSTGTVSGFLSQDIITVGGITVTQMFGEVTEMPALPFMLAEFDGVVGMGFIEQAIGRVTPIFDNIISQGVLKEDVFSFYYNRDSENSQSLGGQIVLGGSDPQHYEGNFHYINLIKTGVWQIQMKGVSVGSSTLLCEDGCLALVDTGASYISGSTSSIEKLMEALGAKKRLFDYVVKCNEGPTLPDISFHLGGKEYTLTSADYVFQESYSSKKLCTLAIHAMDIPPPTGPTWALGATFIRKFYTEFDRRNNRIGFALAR
Procedure, shortened: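 Human plasma renin, pH 7.4; IC50 determined by the previously described method.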

[5] = Partition coefficient (logD7.4); settings: octanol/water, pH 7.4
[6] = Integrated area under the plasma drug level-time curve after intraduodenal administration at a dose 10 mg/kg from portal circulation in salt-depleted cynomolgus monkeys using HPLC assay; type: ADME, organism-based, Macaca fascicularis; parameters: dose 10 mg/kg, route intraduodenal; settings: cynomolgus monkey
Procedure, shortened: (§1)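 Salt-depleted cynomolgus monkeys, anesthetized, n = 4; 10 mg/kg intraduodenal in ethanol/HCl (110 mol %) diluted with aqueous hydroxypropyl methylcellulose (25% ethanol final, 10 mg/mL). 5-h experiment, systemic and portal sampling. Plasma (0.40 mL) mixed with 10% Na2CO3, extracted with ethyl acetate, assayed by HPLC; recoveries 75-85%. AUC as ng h/mL; mean ± SEM.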

[7] = Peak plasma drug level after intraduodenal administration at a dose 10 mg/kg from portal circulation in salt-depleted cynomolgus monkeys using HPLC assay; type: ADME, organism-based, Macaca fascicularis; parameters: dose 10 mg/kg, route intraduodenal; settings: cynomolgus monkey, read-out: Activity; procedure, shortened: as §1
[8] = Integrated area under the plasma drug level-time curve after intraduodenal administration at a dose 10 mg/kg from systemic circulation in salt-depleted cynomolgus monkeys using HPLC assay; type: ADME, organism-based, Macaca fascicularis; parameters: dose 10 mg/kg, route intraduodenal; settings: cynomolgus monkey; procedure, shortened: as §1
[9] = Peak plasma drug level after intraduodenal administration at a dose 10 mg/kg from systemic circulation in salt-depleted cynomolgus monkeys using HPLC assay; type: ADME, organism-based, Macaca fascicularis; parameters: dose 10 mg/kg, route intraduodenal; settings: cynomolgus monkey, read-out: Activity; procedure, shortened: as §1

SMILES | concentration at 0.5 h [1] | concentration at 0.5 h [2] | concentration at 10 min [3] | concentration at 10 min [4] | IC50 (Renin) | logD [5] | AUC [6] | Cmax [7] | AUC [8] | Cmax [9]
COc1ccc(C[C@H](NC(=O)CC(C)(C)N)C(=O)N[C@@H](Cc2cccs2)C(=O)N[C@@H](CC2CCCCC2)[C@@H](O)[C@@H](O)CC(C)C)cc1 | 6 ng/mL | 23 ng/mL | 9 ng/mL | 23 ng/mL | 85 nM |  |  |  |  | 
CCN1C[C@@H]([C@H](O)[C@H](CC2CCCCC2)NC(=O)[C@H](Cc2c[nH]cn2)NC(=O)[C@H](Cc2ccc(OC)cc2)NC(=O)CC(C)(C)N)OC1=O | 110 ng/mL | 250 ng/mL | 93 ng/mL | 140 ng/mL | 17 nM |  |  |  |  | 
CCN1C[C@@H]([C@H](O)[C@H](CC2CCCCC2)NC(=O)[C@H](Cc2cscn2)NC(=O)[C@H](Cc2ccc(OC)cc2)NC(=O)CC(C)(C)N)OC1=O | 24 ng/mL | 240 ng/mL | 83 ng/mL | 880 ng/mL | 39 nM |  |  |  |  | 
COc1ccc(C[C@H](NC(=O)CC(C)(C)N)C(=O)N[C@@H](Cc2cscn2)C(=O)N[C@@H](CC2CCCCC2)[C@@H](O)[C@@H](O)CC(C)C)cc1 | 13 ng/mL | 53 ng/mL | 17 ng/mL | 93 ng/mL | 33 nM |  |  |  |  | 
CCN1C[C@@H]([C@H](O)[C@H](CC2CCCCC2)NC(=O)[C@H](Cc2cccs2)NC(=O)[C@H](Cc2ccc(OC)cc2)NC(=O)CC(C)(C)N)OC1=O | 32 ng/mL | 45 ng/mL | 16 ng/mL | 13 ng/mL | 69 nM |  |  |  |  | 
CCN1C[C@@H]([C@H](O)[C@H](CC2CCCCC2)NC(=O)[C@H](Cc2cc[nH]n2)NC(=O)[C@@H](CC(=O)N2CCOCC2)Cc2ccccc2)OC1=O | 7 ng/mL | 58 ng/mL | 7 ng/mL | 28 ng/mL |  | 2.49 |  |  |  | 
COc1ccc(C[C@H](NC(=O)N2CCN(C)CC2)C(=O)N[C@@H](Cc2cscn2)C(=O)N[C@@H](CC2CCCCC2)[C@@H](O)[C@@H](O)CC(C)C)cc1 |  |  |  |  | 120 nM |  |  |  |  | 
CCCC[C@H](NC(=O)[C@@H](CC(=O)N1CCN(C)CC1)Cc1ccccc1)C(=O)N[C@@H](CC1CCCCC1)[C@@H](O)[C@@H](O)CC(C)C | 650 ng/mL | 4600 ng/mL | 260 ng/mL | 3200 ng/mL | 25 nM | > 4.5 |  |  |  | 
CC(C)C[C@H](O)[C@H](O)[C@H](CC1CCCCC1)NC(=O)[C@H](Cc1cscn1)NC(=O)[C@H](Cc1ccccc1)N1CCOCC1 | 890 ng/mL | 3300 ng/mL | 420 ng/mL | 2600 ng/mL | 1600 nM |  |  |  |  | 
CCN1C[C@@H]([C@H](O)[C@H](CC2CCCCC2)NC(=O)[C@H](Cc2cscn2)NC(=O)[C@@H](CC(=O)N2CCOCC2)Cc2ccccc2)OC1=O | 300 ng/mL | 1100 ng/mL | 320 ng/mL | 1900 ng/mL |  | 2.83 | 3800 ng·h/mL | 3200 ng/mL | 770 ng·h/mL | 360 ng/mL
CC(C)C[C@H](O)[C@H](O)[C@H](CC1CCCCC1)NC(=O)[C@H](Cn1cccn1)NC(=O)[C@@H](CC(=O)N1CCN(C)CC1)Cc1ccccc1 | 140 ng/mL | 2300 ng/mL | 86 ng/mL | 2000 ng/mL | 18 nM | 4.39 |  |  |  | 
COc1ccc(C[C@H](NC(=O)C2CCN(C)CC2)C(=O)N[C@@H](Cc2cscn2)C(=O)N[C@@H](CC2CCCCC2)[C@@H](O)[C@@H](O)CC(C)C)cc1 | 90 ng/mL | 770 ng/mL | 160 ng/mL | 1200 ng/mL | 170 nM | 3.03 |  |  |  | 
COc1ccc(C[C@H](NC(=O)CC(C)(C)N)C(=O)N[C@@H](Cc2cnc[nH]2)C(=O)N[C@@H](CC2CCCCC2)[C@@H](O)[C@@H](O)CC(C)C)cc1 | 82 ng/mL | 540 ng/mL | 170 ng/mL | 1100 ng/mL |  |  |  |  |  | 
CCN1C[C@@H]([C@H](O)[C@H](CC2CCCCC2)NC(=O)[C@H](Cc2cnc[nH]2)NC(=O)[C@@H](CC(=O)N2CCOCC2)Cc2ccccc2)OC1=O | 34 ng/mL | 390 ng/mL | 55 ng/mL | 280 ng/mL |  |  |  |  |  | 
CC(C)C[C@H](NC(=O)[C@@H](CC(=O)N1CCN(C)CC1)Cc1ccccc1)C(=O)N[C@@H](CC1CCCCC1)[C@@H](O)[C@@H](O)CC(C)C | 620 ng/mL | 1200 ng/mL | 380 ng/mL | 880 ng/mL | 37 nM |  |  |  |  | 

Results, then the compound that gave them:

concentration at 0.5 h [1] | concentration at 0.5 h [2] | concentration at 10 min [3] | concentration at 10 min [4] | IC50 (Renin) | logD [5] | AUC [6] | Cmax [7] | AUC [8] | Cmax [9] | SMILES
 |  |  |  | 93 nM | 3.79 |  |  |  |  | CC(C)C[C@H](O)[C@H](O)[C@H](CC1CCCCC1)NC(=O)[C@H](Cn1ccnc1)NC(=O)[C@@H](CC(=O)N1CCOCC1)Cc1ccccc1
 |  |  |  | 110 nM |  |  |  |  |  | CC(C)C[C@H](O)[C@H](O)[C@H](CC1CCCCC1)NC(=O)[C@H](Cc1cccs1)NC(=O)[C@@H](CC(=O)N1CCN(C)CC1)Cc1ccccc1
11 ng/mL | 170 ng/mL | 13 ng/mL | 190 ng/mL | 1.6 nM | 3.51 |  |  |  |  | CC(C)C[C@H](O)[C@H](O)[C@H](CC1CCCCC1)NC(=O)[C@H](Cc1c[nH]cn1)NC(=O)[C@@H](CC(=O)N1CCOCC1)Cc1ccccc1
380 ng/mL | 1800 ng/mL | 190 ng/mL | 2500 ng/mL | 25 nM | 3.91 |  |  |  |  | CC(C)C[C@H](O)[C@H](O)[C@H](CC1CCCCC1)NC(=O)[C@H](Cc1cscn1)NC(=O)[C@@H](CC(=O)CN1CCOCC1)Cc1ccccc1
 |  |  |  | 18 nM |  |  |  |  |  | CC(C)C[C@H](O)[C@H](O)[C@H](CC1CCCCC1)NC(=O)[C@H](Cc1cscn1)NC(=O)[C@@H](CC(=O)N1CCN(C)CC1)Cc1ccccc1
 |  |  |  | 3.5 nM |  |  |  |  |  | CC(C)C[C@H](O)[C@H](O)[C@H](CC1CCCCC1)NC(=O)[C@H](Cc1ccn[nH]1)NC(=O)[C@@H](CC(=O)N1CCOCC1)Cc1ccccc1
170 ng/mL | 1400 ng/mL | 340 ng/mL | 3500 ng/mL | 88 nM | > 4.6 |  |  |  |  | CON(C)C[C@H](NC(=O)[C@@H](CC(=O)N1CCOCC1)Cc1ccccc1)C(=O)N[C@@H](CC1CCCCC1)[C@@H](O)[C@@H](O)CC(C)C
40 ng/mL | 30 ng/mL | 63 ng/mL | 67 ng/mL | 5.4 nM | 1.66 |  |  |  |  | CC(C)C[C@H](O)[C@H](O)[C@H](CC1CCCCC1)NC(=O)[C@H](Cc1c[nH]cn1)NC(=O)[C@@H](CC(=O)N1CCN(C)CC1)Cc1ccccc1
320 ng/mL | 3300 ng/mL | 470 ng/mL | 4900 ng/mL | 110 nM | 3.71 |  |  |  |  | CC(C)C[C@H](O)[C@H](O)[C@H](CC1CCCCC1)NC(=O)[C@H](Cc1cn(C)cn1)NC(=O)[C@@H](CC(=O)N1CCOCC1)Cc1ccccc1
22 ng/mL | 27 ng/mL | 21 ng/mL | 53 ng/mL | 2.8 nM | 4.02 |  |  |  |  | CC(C)C[C@H](O)[C@H](O)[C@H](CC1CCCCC1)NC(=O)[C@H](Cc1ccn[nH]1)NC(=O)[C@@H](CC(=O)N1CCN(C)CC1)Cc1ccccc1
 |  |  |  | 210 nM |  |  |  |  |  | CC(C)C[C@H](O)[C@H](O)[C@H](CC1CCCCC1)NC(=O)[C@H](CN(C)C)NC(=O)[C@@H](CC(=O)N1CCOCC1)Cc1ccccc1
 |  |  |  | 11 nM | 4.1 |  |  |  |  | CC(C)C[C@H](O)[C@H](O)[C@H](CC1CCCCC1)NC(=O)[C@H](CN=[N+]=[N-])NC(=O)[C@@H](CC(=O)N1CCOCC1)Cc1ccccc1
